Data on 30 molecules can be found in ChEMBL document CHEMBL5214909.

One test has as its system Huh-7. As to the kind of experiment: Cytotoxicity against human Huh-7 cells by CytoTox 96 nonradioactive cytotoxicity assay. In kind it is functional. The essentials: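 Confluent cells were exposed to compound at 1 to 100 μM for 72 h, and cytotoxicity was read with the CytoTox 96 nonradioactive kit. CC50 came from a variable-slope fit, averaged over at least two determinations.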

The target in test [1] is Replicase polyprotein 1ab (Severe acute respiratory syndrome coronavirus 2, UniProt P0DTD1). Put plainly: Inhibition of SARS-CoV-2 3CLpro using FAM-SAVLQ/SG-QXL520 as substrate measured after 1 hr by fluorescence based microplate reader analysis. The essentials:
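The protease was full-length, codon-optimized SARS-CoV-2 3CLpro with an N-terminal His6 tag, expressed from pET-28a(+). It was preincubated with serial inhibitor dilutions or DMSO for 1 h at 37 °C in 20 mM HEPES pH 8, 200 mM NaCl, 0.4 mM EDTA, 60% glycerol and 6 mM DTT. Substrate was then added. Fluorescence (ex 480/em 520 nm) was read 1 h later, minus a no-protease background. IC50 came from a variable-slope fit, averaged over at least two determinations.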

Test [2] is described as follows: Inhibition of MERS-CoV 3CLpro. More on the design: species or system Middle East respiratory syndrome-related coronavirus.
For another test, the system named is SARS-CoV-2. Put plainly: Antiviral activity against SARS-CoV-2 infected in African green monkey Vero E6 cells measured after 48 to 72 hrs. Particulars: Severe acute respiratory syndrome coronavirus 2, Vero C1008. It is filed as functional, organism-based.

Bounds are passed on as bounds.

One may read the CC50 as the concentration giving 50% cytotoxicity. As to `CCCCCC12CCC(COC(=O)N[C@@H](CC(C)C)C(=O)N[C@@H](C[C@@H]3CCNC3=O)C(O)S(=O)(=O)O)(CC1)CC2` (single isomer, unassigned), the half-maximal cytotoxic concentration (CC50) in the test on Huh-7 stood at 21000 nM.
For `[2H]C([2H])(OC(=O)N[C@@H](CC(C)C)C(=O)N[C@H](C=O)CC1CCNC1=O)C12CCC(CCCCC)(CC1)CC2` (single isomer, unassigned), the CC50 in the test on Huh-7 was 20000 nM.
As a reminder, the IC50 is the concentration that inhibits the measured activity by half. On to `CC(C)C[C@H](NC(=O)OCC12CC3CC(CC(O)(C3)C1)C2)C(=O)N[C@H](C=O)C[C@H]1CCNC1=O`, for which the 50% cytotoxic concentration (CC50) in the test on Huh-7 was > 100000 nM. Besides, in test [1], 820 nM corresponded to half-maximal inhibition (IC50).
Regarding `CC(C)C[C@H](NC(=O)OC1CC2CCC(C1)N2C(=O)OC(C)(C)C)C(=O)N[C@@H](C[C@H]1CCNC1=O)C(O)S(=O)(=O)O` (stereo not given in full), in the test on Huh-7, the CC50 was > 100000 nM. For the same molecule, in test [1], 1710 nM corresponded to half-maximal inhibition (IC50).
For the molecule `[2H]C([2H])(OC(=O)N[C@@H](CC(C)C)C(=O)N[C@@H](C[C@H]1CCNC1=O)C(O)S(=O)(=O)[O-])C12CC3CC(CC(O)(C3)C1)C2.[Na+]` (stereo not given in full), the half-maximal cytotoxic concentration (CC50) with Huh-7 is > 100000 nM. For the same molecule, the IC50 in test [1] was found to be 780 nM.
As for `CC(C)C[C@H](NC(=O)OCC1C[C@@H]2C=CC[C@H](C1)C2)C(=O)N[C@@H](C[C@@H]1CCNC1=O)C(O)S(=O)(=O)O` (single isomer, unassigned), the CC50 with Huh-7 was > 100000 nM.
Consider `CC(C)C[C@H](NC(=O)OC1CC2CCC(C1)N2C(=O)OC(C)(C)C)C(=O)N[C@H](C=O)C[C@H]1CCNC1=O` (stereo not given in full), for which the 50% cytotoxic concentration (CC50) with Huh-7 is > 100000 nM. Moreover, the IC50 in test [1] came to 1900 nM.
Taken in the same sequence, the figures for `CC(C)C[C@H](NC(=O)OC1CC2CCC(C1)N2C(=O)OCc1ccccc1)C(=O)N[C@H](C=O)C[C@H]1CCNC1=O` (stereo not given in full) were > 100000 nM and 390 nM.
For orientation: EC50 means the concentration giving half of the maximal effect. As to `CC(C)C[C@H](NC(=O)OCC1C[C@H]2CCC[C@@H](C1)C2)C(=O)N[C@@H](C[C@@H]1CCNC1=O)C(O)S(=O)(=O)O` (single isomer, unassigned), the CC50 with Huh-7 is > 100000 nM. In test [2], this molecule gave an IC50 of 49 nM. The same molecule came in with a 50% effective concentration (EC50) with SARS-CoV-2 of 32 nM.
As for `CC(C)C[C@H](NC(=O)OCC1CC2CCC1C2)C(=O)N[C@@H](C[C@@H]1CCNC1=O)C(O)S(=O)(=O)O` (single isomer, unassigned), the CC50 in the test with Huh-7 is > 100000 nM. Further, the half-maximal inhibitory concentration (IC50) in test [2] was 58 nM.
On to `CCCCCC12CCC(COC(=O)N[C@@H](CC(C)C)C(=O)N[C@H](C=O)C[C@@H]3CCNC3=O)(CC1)CC2` (single isomer, unassigned), for which the CC50 in the test with Huh-7 was 21000 nM.
With `[2H]C([2H])(OC(=O)N[C@@H](CC(C)C)C(=O)N[C@H](C=O)C[C@H]1CCNC1=O)C12CC3CC(CC(C3)C1)C2`, the CC50 with Huh-7 was > 100000 nM. This molecule came in with a half-inhibitory concentration (IC50) in test [1] of 290 nM.
On to `CC(C)C[C@H](NC(=O)OCC1CC2C=CC1C2)C(=O)N[C@H](C=O)C[C@@H]1CCNC1=O` (single isomer, unassigned), for which, in the test on Huh-7, the cytotoxic concentration (CC50) was > 100000 nM.
In the case of `[2H]C([2H])(OC(=O)N[C@@H](CC(C)C)C(=O)N[C@H](C=O)C[C@H]1CCNC1=O)C12CC3CC(CC(O)(C3)C1)C2`, in the test on Huh-7, the 50% cytotoxic concentration (CC50) was > 100000 nM. In addition, it took 740 nM to reach half-maximal inhibition in test [1] (IC50).
As for `CC(C)C[C@H](NC(=O)OC1CC2CCC(C1)N2C(=O)OCc1ccccc1)C(=O)N[C@@H](C[C@H]1CCNC1=O)C(O)S(=O)(=O)O` (stereo not given in full), in the test with Huh-7, the cytotoxic concentration (CC50) is > 100000 nM. In test [1], the IC50 is 370 nM.
Take `CC(C)C[C@H](NC(=O)OCC1C[C@@H]2C=CC[C@H](C1)C2)C(=O)N[C@H](C=O)C[C@@H]1CCNC1=O` (single isomer, unassigned): the half-maximal cytotoxic concentration (CC50) with Huh-7 is > 100000 nM.
Turning to `[2H]C([2H])(OC(=O)N[C@@H](CC(C)C)C(=O)N[C@@H](C[C@H]1CCNC1=O)C(O)S(=O)(=O)[O-])C12CC3CC(CC(C3)C1)C2.[Na+]` (stereo not given in full), the cytotoxic concentration (CC50) with Huh-7 was > 100000 nM. The IC50 in test [1] turned out to be 270 nM.
Take `CC(C)C[C@H](NC(=O)OCC1CC2CCC1C2)C(=O)N[C@H](C=O)C[C@@H]1CCNC1=O` (single isomer, unassigned): the half-maximal cytotoxic concentration (CC50) with Huh-7 is > 100000 nM. This molecule came in with an IC50 in test [2] of 63 nM.
Turning to `[2H]C([2H])(OC(=O)N[C@@H](CC(C)C)C(=O)N[C@@H](CC1CCNC1=O)C(O)S(=O)(=O)O)C1CC2C=CCC(C2)C1` (single isomer, unassigned), in the test with Huh-7, the CC50 is > 100000 nM.
In the case of `[2H]C([2H])(OC(=O)N[C@@H](CC(C)C)C(=O)N[C@@H](CC1CCNC1=O)C(O)S(=O)(=O)O)C12CCC(CCCCC)(CC1)CC2` (single isomer, unassigned), the CC50 with Huh-7 came to 23000 nM.
`[2H]C([2H])(OC(=O)N[C@@H](CC(C)C)C(=O)N[C@H](C=O)C[C@H]1CCNC1=O)C1CC2CCCC(C2)C1` (stereo not given in full): the cytotoxic concentration (CC50) with Huh-7 was > 100000 nM. Moreover, the IC50 in test [1] stood at 290 nM.
As to `CC(C)C[C@H](NC(=O)OCC12CC3CC(CC(C3)C1)C2)C(=O)N[C@@H](C[C@H]1CCNC1=O)C(O)S(=O)(=O)O` (stereo not given in full), the CC50 in the test on Huh-7 is > 100000 nM. Moreover, the IC50 in test [1] amounted to 150 nM; in test [2], 53 nM.
Take `CC(C)C[C@H](NC(=O)OCC12CC3CC(CC(O)(C3)C1)C2)C(=O)N[C@@H](C[C@H]1CCNC1=O)C(O)S(=O)(=O)O` (stereo not given in full): in the test with Huh-7, the 50% cytotoxic concentration (CC50) was > 100000 nM. Also, inhibition in test [1] was half-maximal at 1030 nM (IC50).
Regarding `[2H]C([2H])(OC(=O)N[C@@H](CC(C)C)C(=O)N[C@@H](C[C@H]1CCNC1=O)C(O)S(=O)(=O)[O-])C1CC2CCCC(C2)C1.[Na+]` (stereo not given in full), in the test on Huh-7, the CC50 was > 100000 nM. 290 nM corresponded to half-maximal inhibition in test [1] (IC50).
On to `CC(C)C[C@H](NC(=O)OCCC12CC3CC(CC(C3)C1)C2)C(=O)N[C@@H](C[C@H]1CCNC1=O)C(O)S(=O)(=O)O` (stereo not given in full), for which the CC50 with Huh-7 was > 100000 nM. Besides, the concentration for half-maximal inhibition (IC50) in test [1] was 250 nM.
With `CC(C)C[C@H](NC(=O)OCCC12CC3CC(CC(C3)C1)C2)C(=O)N[C@H](C=O)C[C@H]1CCNC1=O`, in the test with Huh-7, the CC50 is > 100000 nM. The molecule also had an IC50 in test [1] of 270 nM.
On to `CC(C)C[C@H](NC(=O)OCC1CC2C=CC1C2)C(=O)N[C@@H](C[C@@H]1CCNC1=O)C(O)S(=O)(=O)O` (single isomer, unassigned), for which, in the test on Huh-7, the CC50 is > 100000 nM.
As to `CC(C)C[C@H](NC(=O)OCC1CC2CCCC(C2)C1)C(=O)N[C@H](C=O)C[C@H]1CCNC1=O` (stereo not given in full), in the test with Huh-7, the CC50 was > 100000 nM. The half-maximal inhibitory concentration (IC50) amounted to 180 nM in test [1] and 52 nM in test [2]. Also, the concentration for a half-maximal effect (EC50) in the test with SARS-CoV-2 was 35 nM.
As for `CC(C)C[C@H](NC(=O)OCC12CC3CC(CC(C3)C1)C2)C(=O)N[C@H](C=O)C[C@H]1CCNC1=O`, in the test with Huh-7, the CC50 is > 100000 nM. Also, the half-maximal inhibitory concentration (IC50) in test [1] came out at 180 nM; in test [2], 55 nM.
Turning to `[2H]C([2H])(OC(=O)N[C@@H](CC(C)C)C(=O)N[C@H](C=O)CC1CCNC1=O)C1CC2C=CCC(C2)C1` (single isomer, unassigned), the CC50 with Huh-7 is > 100000 nM.
